Data taken from ChEMBL document CHEMBL3576806, “Design and synthesis of novel arctigenin analogues for the amelioration of metabolic disorders” (ACS Med Chem Lett, 2015).
Activity calls are given as the source filed them. No cut-off for these calls is given here.

Columns and labels:
L6 [1] = assay: Increase in glucose uptake in rat L6 cells at 12 uM pre-treated with compound for 30 mins using 2-deoxy-D-[1,2-3H]glucose and measured after 2 hrs by liquid scintillation counting method; assay type: functional
How it was run: (§1)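 L6 myotubes exposed to compound for 2 h at 1.5, 3, 6, 12 or 24 μM; 2-deoxyglucose uptake expressed as fold over untreated control; 3 μM (−)-arctigenin run alongside as positive control; mean ± SEM of 3 independent experiments.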

L6 [2] = assay: Increase in glucose uptake in rat L6 cells at 12 uM pre-treated with compound for 30 mins using 2-deoxy-D-[1,2-3H]glucose and measured after 2 hrs […] by liquid scintillation counting method; assay type: functional; how it was run: as §1
L6 [3] = assay: Ratio of glucose uptake in rat L6 cells at 12 uM after 2 hrs to glucose uptake in rat L6 cells at 12 uM after 2 hrs in presence of 3 uM (-)-arctigenin; assay type: functional
How it was run: (§2)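 Glucose uptake in L6 myotubes after 2 h compound exposure divided by uptake with the 3 μM (−)-arctigenin positive control run in parallel.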

L6 [4] = assay: Increase in glucose uptake in rat L6 cells at 3 uM pre-treated with compound for 30 mins using 2-deoxy-D-[1,2-3H]glucose and measured after 2 hrs by liquid scintillation counting method; assay type: functional; how it was run: as §1
L6 [5] = assay: Increase in glucose uptake in rat L6 cells at 3 uM […] using 2-deoxy-D-[1,2-3H]glucose and measured after 2 hrs […] by liquid scintillation counting method; assay type: functional; how it was run: as §1
L6 [6] = assay: Ratio of glucose uptake in rat L6 cells at 3 uM after 2 hrs to glucose uptake in rat L6 cells at 3 uM after 2 hrs in presence of 3 uM (-)-arctigenin; assay type: functional; how it was run: as §2
L6 [7] = assay: Increase in glucose uptake in rat L6 cells at 24 uM pre-treated with compound for 30 mins using 2-deoxy-D-[1,2-3H]glucose and measured after 2 hrs by liquid scintillation counting method; assay type: functional; how it was run: as §1
L6 [8] = assay: Increase in glucose uptake in rat L6 cells at 24 uM pre-treated with compound for 30 mins using 2-deoxy-D-[1,2-3H]glucose and measured after 2 hrs […] by liquid scintillation counting method; assay type: functional; how it was run: as §1
L6 [9] = assay: Ratio of glucose uptake in rat L6 cells at 24 uM after 2 hrs to glucose uptake in rat L6 cells at 24 uM after 2 hrs in presence of 3 uM (-)-arctigenin; assay type: functional; how it was run: as §2
L6 [10] = assay: Increase in glucose uptake in rat L6 cells at 1.5 uM pre-treated with compound for 30 mins using 2-deoxy-D-[1,2-3H]glucose and measured after 2 hrs by liquid scintillation counting method; assay type: functional; how it was run: as §1
L6 [11] = assay: Increase in glucose uptake in rat L6 cells at 1.5 uM pre-treated with compound for 30 mins using 2-deoxy-D-[1,2-3H]glucose and measured after 2 hrs in presence of 3 uM (-)-arctigenin by liquid scintillation counting method; assay type: functional; how it was run: as §1
L6 [12] = assay: Ratio of glucose uptake in rat L6 cells at 1.5 uM after 2 hrs to glucose uptake in rat L6 cells at 1.5 uM after 2 hrs in presence of 3 uM (-)-arctigenin; assay type: functional; how it was run: as §2
L6 [13] = assay: Increase in glucose uptake in rat L6 cells at 6 uM pre-treated with compound for 30 mins using 2-deoxy-D-[1,2-3H]glucose and measured after 2 hrs by liquid scintillation counting method; assay type: functional; how it was run: as §1
L6 [14] = assay: Increase in glucose uptake in rat L6 cells at 6 uM pre-treated with compound for 30 mins using 2-deoxy-D-[1,2-3H]glucose and measured after 2 hrs […] by liquid scintillation counting method; assay type: functional; how it was run: as §1
L6 [15] = assay: Ratio of glucose uptake in rat L6 cells at 6 uM after 2 hrs to glucose uptake in rat L6 cells at 6 uM after 2 hrs in presence of 3 uM (-)-arctigenin; assay type: functional; how it was run: as §2
L6 [16] = assay: Induction of AMPK phosphorylation in rat L6 cells at 1.5 uM incubated for 2 hrs by Western blotting method; assay type: cell-based
How it was run: (§3)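 L6 myotubes treated 2 h at the stated concentrations; phosphorylated AMPK and phosphorylated ACC detected by immunoblot.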

L6 [17] = assay: Induction of AMPK phosphorylation in rat L6 cells at 3 uM incubated for 2 hrs by Western blotting method; assay type: cell-based; how it was run: as §3
L6 [18] = assay: Induction of AMPK phosphorylation in rat L6 cells at 6 uM incubated for 2 hrs by Western blotting method; assay type: cell-based; how it was run: as §3
L6 [19] = assay: Induction of AMPK activation in rat L6 cells assessed as increase in ACC phosphorylation at 1.5 uM incubated for 2 hrs by Western blotting method; assay type: cell-based; how it was run: as §3
L6 [20] = assay: Induction of AMPK activation in rat L6 cells assessed as increase in ACC phosphorylation at 3 uM incubated for 2 hrs by Western blotting method; assay type: cell-based; how it was run: as §3
L6 [21] = assay: Induction of AMPK activation in rat L6 cells assessed as increase in ACC phosphorylation at 6 uM incubated for 2 hrs by Western blotting method; assay type: cell-based; how it was run: as §3
L6 [22] = assay: Increase in glucose uptake in rat L6 cells at 0.75 uM to 3 uM pre-treated with compound for 30 mins using 2-deoxy-D-[1,2-3H]glucose and measured after 2 hrs by liquid scintillation counting method; assay type: functional, cell-based
L6 [23] = assay: Increase in glucose uptake in rat L6 cells at 3 umol/L pre-treated with compound for 30 mins using 2-deoxy-D-[1,2-3H]glucose and measured after 2 hrs by liquid scintillation counting method relative to control; assay type: functional; how it was run: as §1
L6 [24] = assay: Increase in glucose uptake in rat L6 cells at 6 umol/L pre-treated with compound for 30 mins using 2-deoxy-D-[1,2-3H]glucose and measured after 2 hrs by liquid scintillation counting method relative to control; assay type: functional; how it was run: as §1

## COc1ccc(C[C@H]2COC(=O)[C@@H]2Cc2ccc(O)cc2)cc1OC
L6 [1]
  Activity: 179.5%
L6 [2]
  Activity: 200.6%
L6 [3]
  Ratio: 0.895

## COc1ccccc1C[C@H]1C(=O)OC[C@@H]1Cc1ccc(OC)c(OC)c1
L6 [4]
  Activity: 97.4%
L6 [5]
  Activity: 190.1%
L6 [6]
  Ratio: 0.512

## COc1ccc(C[C@H]2COC(=O)[C@@H]2Cc2cccc(O)c2)cc1OC
L6 [7]
  Activity: 180.3%
L6 [8]
  Activity: 217.8%
L6 [9]
  Ratio: 0.828

## COc1ccc(C[C@H]2COC(=O)[C@@H]2Cc2ccc(F)cc2)cc1OC
L6 [10]
  Activity: 116.4%
L6 [11]
  Activity: 239.6%
L6 [12]
  Ratio: 0.486

## COc1ccc(C[C@H]2COC(=O)[C@@H]2Cc2ccc(O)c(OC)c2)cc1
L6 [7]
  Activity: 235.1%
L6 [8]
  Activity: 262.4%
L6 [9]
  Ratio: 0.896

## COc1ccc(C[C@H]2COC(=O)[C@@H]2Cc2ccc(Cl)cc2)cc1OC
L6 [13]
  Activity: 191.1%
L6 [14]
  Activity: 185.5%
L6 [15]
  Ratio: 1.03
L6 [16]
  Activity: Active
L6 [17]
  Activity: Active
L6 [18]
  Activity: Active
L6 [19]
  Activity: Active
L6 [20]
  Activity: Active
L6 [21]
  Activity: Active

## COc1ccc(C[C@H]2COC(=O)[C@@H]2Cc2ccc(N)cc2)cc1OC
L6 [4]
  Activity: 126.6%
L6 [5]
  Activity: 205.4%
L6 [6]
  Ratio: 0.616

## COc1ccc(C[C@H]2COC(=O)[C@@H]2Cc2ccccc2Cl)cc1OC
L6 [4]
  Activity: 112.4%
L6 [5]
  Activity: 206.4%
L6 [6]
  Ratio: 0.545

## COc1cc(C[C@H]2C(=O)OC[C@@H]2Cc2cc(OC)c(OC)c(OC)c2)ccc1O
L6 [13]
  Activity: 128.8%
L6 [14]
  Activity: 233.9%
L6 [15]
  Ratio: 0.551

## COc1ccc(C[C@H]2COC(=O)[C@@H]2Cc2ccc(O)c(O)c2)cc1OC
L6 [4]
  Activity: 243.2%
L6 [5]
  Activity: 238.9%
L6 [6]
  Ratio: 1.018

## COc1cc(C[C@H]2C(=O)OC[C@@H]2Cc2ccc(OC)c(OC)c2)ccc1O [ARCTIGENIN]
L6 [22]
  Activity: Dose-dependent effect
L6 [23]
  fold change (FC): 1.75

## COc1ccc(C[C@H]2C(=O)OC[C@@H]2Cc2ccc(OC)c(OC)c2)cc1
L6 [10]
  Activity: 108.4%
L6 [11]
  Activity: 182.1%
L6 [12]
  Ratio: 0.595

## COc1cc(C[C@H]2COC[C@@H]2Cc2ccc(OC)c(OC)c2)ccc1O
L6 [24]
  fold change (FC): 1.31
